Shown are actives, neighbours in structure and some others; about 1.8% of the full set was active somewhere.
CHRM4 agonist = human M4 muscarinic receptor agonists, primary screen, CHO-K1 cells, Fluo-8 calcium fluorescence; Muscarinic acetylcholine receptor M4 (Homo sapiens), P08173; CHO-K1 hM4/Gqi5; vehicle 0%, full acetylcholine response 100%; activation, % at 3 µM; 0.14% of 360,000 active;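 active means activation above the run mean over all test wells plus 3 SD, cut at about 32% in these data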;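 further: peak over basal fluorescence ratio per well then scaled between controls; 0% = DMSO wells and 100% = acetylcholine at EC100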
CHRM5 antagonist = human M5 muscarinic receptor antagonists, primary screen, CHO cells, Fluo-8 calcium fluorescence. inhibition, % at 3 µM. 0.59% of 360,000 active. CHO-hM5 cells, ACh EC80. AID 624040, 2012;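 active means inhibition above a per-plate cutoff, the mean of that plate's test compounds plus 3 SD, cut at about 27% in these data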;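 further: 0% = acetylcholine EC80 with DMSO and 100% = DMSO without agonist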
Target sequence (P08912 whole entry, looked up): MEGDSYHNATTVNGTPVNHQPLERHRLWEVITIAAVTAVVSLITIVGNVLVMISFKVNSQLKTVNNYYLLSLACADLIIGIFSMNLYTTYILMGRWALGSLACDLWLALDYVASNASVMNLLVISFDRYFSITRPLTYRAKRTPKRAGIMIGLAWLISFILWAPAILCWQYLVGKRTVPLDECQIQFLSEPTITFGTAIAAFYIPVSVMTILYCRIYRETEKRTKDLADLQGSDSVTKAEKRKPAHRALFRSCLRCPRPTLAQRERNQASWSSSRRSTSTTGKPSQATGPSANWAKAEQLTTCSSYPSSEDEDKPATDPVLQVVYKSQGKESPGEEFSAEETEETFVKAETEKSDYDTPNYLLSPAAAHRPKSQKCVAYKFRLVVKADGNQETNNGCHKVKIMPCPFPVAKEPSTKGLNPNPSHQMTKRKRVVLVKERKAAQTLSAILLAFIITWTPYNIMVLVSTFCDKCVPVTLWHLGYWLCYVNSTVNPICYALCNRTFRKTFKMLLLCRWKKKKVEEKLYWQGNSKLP
CHRM5 PAM = human M5 muscarinic receptor positive allosteric modulators, primary screen, CHO-K1 cells, Fluo-8 calcium fluorescence | Muscarinic acetylcholine receptor M5 (Homo sapiens), P08912 | CHO-K1 hM5, ACh EC20 PAM; 0% = ACh EC20, 100% = ACh EC100 | activation, % at 3 µM | 0.3% of 360,000 active | AID 624038, 2012;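 active means activation above the run cutoff, the mean activation of all test compounds plus 3 SD, cut at about 18% in these data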
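Replicates: One well per compound, no replicates | System: Human M5 receptor in CHO-K1 cells | Benchmarks: Low control EC20 acetylcholine (0%), high control EC100 acetylcholine (100%) | Probe or stimulus: Acetylcholine, EC20 level | Times: Fluo-8 loading 80 min at 37 °C plus 30 min room temperature | Signal: Intracellular calcium via Fluo-8 fluorescence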
CHRM4 PAM = human M4 muscarinic receptor positive allosteric modulators, primary screen, CHO-K1 cells, Fluo-8 calcium fluorescence. Muscarinic acetylcholine receptor M4 (Homo sapiens), P08173. CHO-K1 hM4/Gqi5, ACh EC20; 0% = ACh EC20, 100% = maximal ACh. activation, % at 3 µM. 0.4% of 360,000 active;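 active means activation above its plate's cutoff, the mean activation of sample wells plus 3 SD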
M5 ag = human M5 muscarinic receptor agonists, primary screen, CHO-K1 cells, Fluo-8 calcium fluorescence | Muscarinic acetylcholine receptor M5 (Homo sapiens), P08912 | CHO-K1 hM5 cells; 0% DMSO wells, 100% maximal acetylcholine response | activation, % at 3 µM | 0.19% of 360,000 active | AID 624037, 2012;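 active means activation above the run's mean over test compounds plus 3 SD, cut at about 23% in these data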;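 further: signal is peak over basal fluorescence ratio across the kinetic read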
CHRM4 antagonist = human M4 muscarinic receptor antagonists, primary screen, CHO cells, Fluo-8 calcium fluorescence. Muscarinic acetylcholine receptor M4 (Homo sapiens), P08173. inhibition, % at 3 µM. CHO-hM4 cells, ACh EC80. 0.73% of 360,000 active;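 active means inhibition above its plate's cutoff, the mean inhibition of sample wells plus 3 SD, cut at about 27% in these data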;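 further: 0% = acetylcholine EC80 with DMSO and 100% = DMSO without agonist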
Starred values were filed as active, the others as inactive.

SMILES	CHRM4 agonist	CHRM5 antagonist	CHRM5 PAM	CHRM4 PAM	M5 ag	CHRM4 antagonist
OCCN(CCO)CC(O)CN1c2ccccc2Sc2ccccc21 (stereo not given)	1.5	9.8	-2.6	-6.7	-6.9	15.8
COC(=O)c1c(C)[nH]c(C(=O)CN2C(=O)C3CC=CCC3C2=O)c1C (stereo not given)	3.2	3.1	3.0	26.2*	3.9	0.3
CCC(=O)N1CCCc2cc(S(=O)(=O)N3CCN(c4ncccn4)CC3)ccc21	1.8	1.1	-2.9	3.7	1.4	-13.8
COc1ccc(NC2CCCN(C(=O)c3ccc(OC)cc3OC)C2)cc1 (stereo not given)	11.3	0.8	10.7	-2.5	-0.2	31.5*
O=C(Nc1cccc(C(F)(F)F)c1)C1Cc2c(-c3ccc(Cl)cc3)ccnc2O1 (stereo not given)	1.4	-5.2	-1.1	16.7*	0.7	-36.6
O=C(Cc1cc(=O)[nH][nH]1)N/N=C/c1c(Cl)cccc1Cl	0.9	-1.2	0.2	-4.2	0.3	2.9
CC1(C2CCC3C4CCC5CC6(CCC5(C)C4C(=O)CC32C)OCCO6)OCCO1 (stereo not given)	1.4	8.3	-0.5	8.5	2.8	-17.9
CCn1nc(C(=O)OCc2c(C)noc2C)c2ccccc2c1=O	-0.1	8.1	55.6*	6.4	-5.7	-1.7
CC(C)CC1C(=O)N(Cc2cn(CC3CCCCC3)nn2)CCS(=O)(=O)N1Cc1ccc(-c2ccc(F)nc2)cc1 (stereo not given)	2.3	9.8	-1.3	-5.2	0.7	-2.6
COC(=O)c1ccc(OCC2c3cc(OC)c(OC)cc3CCN2C(C)=O)cc1 (stereo not given)	16.8	16.0	-12.5	-18.1	-0.1	12.7
Cc1nn(-c2ccccc2)c(Cl)c1CN(C(=O)CCl)c1ccc(Cl)cc1	-2.0	24.3	-16.8	-33.3	-5.6	41.7*
Cc1sc2nc(CN3CCOCC3)nc(N3CCC(C(N)=O)CC3)c2c1C	4.3	3.9	-14.2	20.9*	1.1	1.6
O=C(COC(=O)CC1CCCC1)Nc1ccc(Cl)cc1	1.1	8.1	2.0	-3.6	-4.3	2.4
CCc1ccc(Nc2n[n+](-c3ccccc3)c(-c3c(Cl)cccc3Cl)s2)cc1	43.2*	69.6*	-25.5	-19.1	48.9*	24.1
O=C(COC(=O)C1CCC(=O)N1)Nc1ccccc1Br (stereo not given)	0.2	1.7	21.4*	-2.6	0.3	-14.5
CC(=O)c1ccc(N2CCC(c3cc(-c4ccc(Cl)cc4Cl)n[nH]3)CC2)c([N+](=O)[O-])c1	5.5	15.8	-9.9	-16.4	-1.1	34.0*
CCCNC(=O)C1CCC(CNS(=O)(=O)c2cccc3nsnc23)CC1 (stereo not given)	1.2	-1.5	5.9	15.8*	-4.3	2.9
COc1ccc(/C=C2\SC(=S)N(C(Cc3ccccc3)C(=O)O)C2=O)cc1 (stereo not given)	-0.5	10.8	-4.1	-4.2	-1.2	11.6
CNCCC=C1c2ccccc2CCc2ccccc21	6.7	92.6*	-18.8	-17.0	0.0	67.2*
COc1cccc(C(C(=O)NC2CCCC2)N(C(=O)c2ccco2)c2ccc(NC(C)=O)cc2)c1OC (stereo not given)	2.4	12.2	-0.7	20.9*	-3.7	-8.7
O=c1oc2c(CN3CCOCC3)c(O)ccc2c2c1CCC2	0.2	0.9	-0.9	5.5	-2.6	13.3
CC1CCN(C(=O)c2cc(S(=O)(=O)N3CCOCC3)ccc2N2CCCC2)CC1	0.6	6.0	-3.9	-6.1	1.2	3.4
FC(F)(F)c1ccccc1-c1ccc2nncn2c1	0.4	1.1	5.1	-1.0	1.9	11.2
CC1(C)CC(=O)c2cc(C(=O)N3CCCC(C)(C)C3)c(=O)n(-c3ccccc3)c2C1	1.4	4.7	0.2	-0.1	2.8	1.6
Cc1ccccc1OCC(=O)NCCCNC(=O)c1ccccn1	1.1	-2.9	4.0	16.4*	-2.0	-15.2

High-throughput results (PubChem BioAssay)
